Series [1] concerns Staphylococcus aureus. Briefly: Antimicrobial activity against Staphylococcus aureus assessed as inhibition of microbial growth at 0.03125 to 0.5 mg/ml measured every 20 mins for 24 hrs by spectrophotometry. Format: functional, organism-based. An outline of the steps: (§1)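 Broth microdilution: colony suspensions grown overnight at 37°C with shaking, standardised to McFarland 0.5, inoculated at final 5 × 10^5 cfu mL^-1 into nutrient broth holding serially diluted test solution. Rifampicin (61 µM) as control; untreated wells included. 37°C, 300 rpm shaking, OD600 read every 20 min over 24 h.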

Series [2] has as its system HepG2. Kind of series: Cytotoxicity against human HepG2 at <200 uM after 20 hrs by MTT assay. Format: cell-based. The following applies: hepg2, 20 h. An outline of the steps:
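HepG2 seeded 2.0 × 10^4/well in modified BME with 10% FBS, L-Gln, non-essential amino acids and antibiotic/antimycotic; 24 h at 37°C, 5% CO2 before dosing at 100-0.01 µM final. After 20 h, MTT added for 4 h; formazan dissolved in DMSO:isopropanol (1:1), A570 read. 1% DMSO and 1% Triton X-100 controls; blank-corrected; three data sets.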
In general terms: Tetrazolium dyes change colour on reduction, which living cells bring about.

In series [3] the test system is Schistosoma mansoni. Briefly: Antischistosomal activity against schistosomula larval stage of Schistosoma mansoni assessed as effect on motility at 10 uM after 24 hrs. The format is functional, organism-based. In a few lines:
(§2)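 24 h cultured, mechanically transformed S. mansoni schistosomula (~120/well) in Basch medium, exposed to compound at 10 µM final (DMSO stock 1.6 mM) in 384-well format; DMSO and auranofin controls, 16 wells each. Incubated 24 h, 37°C, 5% CO2, then high-content imaging scored motility and phenotype.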

Series [4] relates to Escherichia coli. Briefly: Antimicrobial activity against Escherichia coli assessed as inhibition of microbial growth at 0.03125 to 0.5 mg/ml measured every 20 mins for 24 hrs by spectrophotometry. The format is functional, organism-based. An outline of the steps: as §1
Series [5] relates to Candida albicans. Kind of series: Antimicrobial activity against Candida albicans assessed as inhibition of microbial growth at 0.03125 to 0.5 mg/ml measured every 20 mins for 24 hrs by spectrophotometry. Format: functional, organism-based. An outline of the steps:
as §1

Series [6] concerns Pseudomonas aeruginosa. Kind of series: Antimicrobial activity against Pseudomonas aeruginosa assessed as inhibition of microbial growth at 0.03125 to 0.5 mg/ml measured every 20 mins for 24 hrs by spectrophotometry. Format: functional, organism-based. In a few lines: as §1
The test system of series [7] is Mycolicibacterium smegmatis. Kind of series: Antimicrobial activity against Mycobacterium smegmatis assessed as inhibition of microbial growth at 0.03125 to 0.5 mg/ml measured every 20 mins for 24 hrs by spectrophotometry. Format: functional, organism-based. In a few lines:
as §1

In series [8] the test system is Schistosoma mansoni. Briefly: Antischistosomal activity against schistosomula larval stage of Schistosoma mansoni assessed as effect on phenotype at 10 uM after 24 hrs. Format: functional, organism-based. An outline of the steps: as §2
The subject of series [9] is Escherichia coli. Briefly: Growth stimulation of Escherichia coli at >100 uM measured every 20 mins for 24 hrs by spectrophotometry. Format: organism-based. An outline of the steps: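 E. coli in nutrient broth with serially diluted compound, final inoculum 5 × 10^5 cfu mL^-1. Incubated 37°C with 300 rpm shaking, OD600 read every 20 min for 24 h. Data given as OD600 percentage of no-drug control wells, mean ± error.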

The source made the active and inactive calls. The calls are words filed in the database; no cut-off is given here.

On to `C[C@@H]1C[C@H](O)[C@]23CO[C@](O)(CC[C@@H]2[C@@]12C[C@@H](c1ccoc1)OC2=O)[C@@H]3CO`, for which the result in series [1], in series [3], in series [4], in series [5], in series [6] and in series [7] was inactive. Further, the result in [8] was inactive. In addition, the Activity result in [2] is “Non-Toxic”.

Consider `CC(=O)OC[C@@]12[C@@H]3CC[C@H](O)[C@]1(O)CO[C@]2(O)C[C@@H](C)[C@]31C[C@@H](c2ccoc2)OC1=O`, for which the outcome in series [1], in series [3], in series [4], in [5], in series [6] and in [7] was inactive. In [8], the result was inactive. Moreover, the Activity result in [2] is listed as “Non-Toxic”.

On to `C[C@@H]1C[C@@]2(O)OC[C@]3(O)[C@H]2[C@H](CC[C@@H]3O)[C@@]12C[C@@H](c1ccoc1)OC2=O`, for which the result in series [1], in series [3], in series [4], in series [5], in series [6] and in [7] was inactive. Also, the result in series [8] was inactive. Also, the Activity result in [2] is listed as “Non-Toxic”.

Regarding `CC(=O)OC[C@]1(CC(O)c2ccoc2)[C@H](C)C[C@H](O)[C@]2(COC(C)=O)[C@@H]1CC[C@H](O)[C@]21CO1` (stereo partly drawn), the Activity result in series [9] is reported as “Dose-dependent effect”; in series [2], “Non-Toxic”. Further, the result in [1], in series [3], in series [4], in series [5], in [6] and in series [7] was inactive. For the same compound, the outcome in [8] was inactive.

On to `C[C@@H]1CC(=O)[C@@H]2[C@H](CC[C@H](O)[C@]2(O)COC(=O)c2ccc(O)cc2)[C@@]12C[C@@H](c1ccoc1)OC2=O`, for which the outcome in series [1], in series [3], in [4], in [5], in series [6] and in [7] was inactive. The outcome in series [8] was inactive. Besides, the Activity result in series [2] is “Non-Toxic”.

Regarding `CC(=O)OC[C@]1(CCC2=CC(O)OC2=O)[C@H](C)C[C@H](O)[C@]2(COC(C)=O)[C@@H]1CC[C@H](O)[C@]21CO1` (stereo partly drawn), the Activity entry in series [9] is reported as “Dose-dependent effect”; in series [2], “Non-Toxic”. Further, the result in [1], in series [3], in [4], in series [5], in series [6] and in series [7] was inactive. The outcome in [8] was inactive.

Regarding `C[C@@H]1C[C@@]2(O)OC[C@@]3(O)[C@@H](O)CC[C@@H]4[C@]1(CC(O)c1ccoc1)C(=O)OC[C@]423` (stereo partly drawn), the outcome in series [1], in series [3], in series [4], in series [5], in [6] and in series [7] was inactive. The outcome in series [8] was inactive. For the same compound, the Activity result in series [2] is given as “Non-Toxic”.

For the origin of these results see ChEMBL document CHEMBL4190206, “Neoclerodane Diterpenoids from Reehal Fatima, Teucrium yemense” (J Nat Prod, 2017).
